These results are taken from publication PMC3907283 (Nature, 2013).

Positions count from the first letter of the chain named.

Data set [1] has as its system Swi6. Put plainly: Swi6 self-association by sedimentation equilibrium/velocity AUC. It counts as binding, S. pombe. The following applies: AUC, Supplementary Fig. 6.
Data set [2] concerns Swi6. The data set is described as follows: SV AUC weighted average sedimentation coefficient. It counts as binding, S. pombe. The following applies: [Swi6^WT] = 20μM.
Data set [3] has as its target T1, Swi6 (Schizosaccharomyces pombe, UniProt P40381).
T1 sequence (P40381 1-328): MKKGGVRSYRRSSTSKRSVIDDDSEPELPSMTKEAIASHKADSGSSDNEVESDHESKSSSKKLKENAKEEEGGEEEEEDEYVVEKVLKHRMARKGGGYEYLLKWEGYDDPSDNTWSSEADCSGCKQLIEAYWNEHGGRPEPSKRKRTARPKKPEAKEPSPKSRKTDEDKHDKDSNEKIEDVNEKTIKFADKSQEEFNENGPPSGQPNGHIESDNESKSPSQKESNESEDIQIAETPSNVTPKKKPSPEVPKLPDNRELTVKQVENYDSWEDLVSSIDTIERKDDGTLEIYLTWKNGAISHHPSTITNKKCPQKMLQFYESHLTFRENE
Put plainly: Swi6 self-association by sedimentation equilibrium/velocity AUC. The format is binding, S. pombe. The following applies: AUC.

In data set [4] the target is Swi6 (Schizosaccharomyces pombe, UniProt P40381, C121S/C124S/C310S). The description is as above. The format is binding, S. pombe. The following applies: all three native cysteines mutated to serines; Supplementary Fig. 5.
Chain of Swi6 (Schizosaccharomyces pombe, UniProt P40381, C121S/C124S/C310S) (P40381 whole entry C121S/C124S/C310S): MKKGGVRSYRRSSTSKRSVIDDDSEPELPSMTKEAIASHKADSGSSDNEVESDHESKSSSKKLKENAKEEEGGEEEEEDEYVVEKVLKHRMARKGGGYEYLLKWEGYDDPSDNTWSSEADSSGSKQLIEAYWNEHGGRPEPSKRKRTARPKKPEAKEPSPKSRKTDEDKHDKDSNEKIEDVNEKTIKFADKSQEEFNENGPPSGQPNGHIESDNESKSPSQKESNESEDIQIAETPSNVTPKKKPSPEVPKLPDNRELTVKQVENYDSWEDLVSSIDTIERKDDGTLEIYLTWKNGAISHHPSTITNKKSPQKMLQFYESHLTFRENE
Data set [5] deals with H3K9me3 tail peptide. The data set is described as follows: H3 tail peptide binding. The following applies: Supplementary Fig. 5. Put shortly:
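Intrinsic Trp fluorescence (W104 in aromatic cage): 200nM Swi6 in 20mM HEPES pH 7.5, 150mM KCl, 1 mM DTT, titrated with H3 peptide (residues 1–18), K9 trimethylated or unmethylated. 10min at 30°C, excitation 295 nm, emission read at 330 nm. Kd from 1:1 binding fit, averaged over three independent data sets.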

A further data set has as its system H3K9me3 nucleosomes. The data set is described as follows: Nucleosome binding by fluorescence anisotropy/polarization. Details: species or system Xenopus laevis. An outline of the steps: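 Core nucleosomes assembled from recombinant Xenopus histones on 147 bp 601 DNA, one end 6-carboxyfluorescein-labelled; H3K9me3 mimicked by methyl-lysine analog (H3KC9me3). 5-10 nM nucleosomes titrated with Swi6 in 20mM HEPES pH 7.5, 150mM KCl, 1 mM DTT, 0.01% NP40; 30 min at 24°C; FP at λex 480/λem 530nm. Fit to a two-step model giving Kd1 (Swi6–nucleosome) and Kd2 (scaffolded Swi6–Swi6); n ≥ 3, s.e.m.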
For orientation: Polarisation of emitted light reports the rotation of a fluorescent probe.

Data set [6] deals with Swi6. The data set is described as follows: Swi6 protein levels in vivo. The settings on record: silencing strains; Supplementary Fig. 9. The format is cell-based, S. pombe. An outline of the steps: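 Detection with rabbit polyclonal antibodies raised against recombinant Swi6.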
Data set [7] concerns ura4+ reporter gene inserted at the pericentromeric imr region. The data set is described as follows: ura4+ reporter silencing assay. The format is cell-based, S. pombe. The following applies: 5-FOA medium, 30°C, 2-3 days; Fig. 4d. Put shortly:
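Strains grown overnight to saturation, adjusted to OD600 of 1 for the most concentrated spot, then 5-fold serial dilutions plated on non-selective YS and on 5-FOA (2 grams/liter) media.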

The target in data set [8] is H3K9me3 tail peptide (UniProt P68431). Put plainly: other fluorescence titration + fluorescence polarisation.
Data set [9] concerns the molecule itself. The data set is described as follows: AUC.
Data set [10] deals with the molecule itself. The data set is described as follows: AUC. The source holds these as a separate data set.

With “Swi6-CFP: Swi6 with the CFP tag moved to the C-terminus”, in the data set on Swi6 [1], the “sedimentation coefficient compared to CFP-Swi6 (in words)” value is reported as “lower sedimentation coefficient”.
As for “Swi6^WT: major S. pombe HP1 protein, Swi6, wild type”, the “sedimentation coefficient, tetramer (S4)” value in the data set with Swi6 [2] is ~ 5.2 S. For the same molecule, in the data set with Swi6 [3] (SE and SV global analysis, 8°C, RB: 20mM HEPES pH 7.5, 150mM KCl, 1 mM DTT), the “1/Kobsiso, isodesmic self-association of Swi6 dimers (chain elongation)” value was about 70 µM. The “Swi6 dimerization with saturating methylated H3 tail peptide” value with Swi6 [3] (saturating methylated H3 tail peptide, Supplementary Fig. 4) is “weakened”. Further, the “effect of mutating native cysteines on oligomerization” value in the data set with Swi6 [4] was “destabilized oligomerization”. Also, the “effect of mutating native cysteines on H3 peptide binding” value in the data set with H3K9me3 tail peptide [5] is listed as “destabilized oligomerization, H3 peptide binding”. In the data set with H3K9me3 nucleosomes (Supplementary Fig. 5), the “effect of mutating native cysteines on nucleosome binding” value is “destabilized oligomerization, H3 peptide binding, and nucleosome binding”.

B1: Swi6^LoopX (natural protein)
chain: T1 sequence (P40381 1-328) with R93A, K94A
In the case of B1, the Swi6 protein levels entry in the data set with Swi6 [6] is given as “not due to reductions in protein levels”. In addition, the “silencing of ura4+ reporter” value in [7] is on record as “defects in silencing that are comparable to the swi6+ deletion strain”. In addition, in the data set with H3K9me3 tail peptide [8], the fold stronger binding than Swi6^WT came to 6 fold. In the data set with H3K9me3 nucleosomes (fluorescence anisotropy, Fig. 4a and Supplementary Fig. 8), the “discrimination for the methyl mark in nucleosome binding” value is listed as “discrimination for the methyl mark was maintained”.

B2: CFP-Swi6 (natural protein, S. pombe, UniProt P40381 1-328, looked up)
chain: T1 sequence (P40381 1-328)
With B2, the “fold weaker dimer than Swi6^WT” value in the data set “AUC [9]” is about 10 fold.

B3: Swi6^WT (natural protein, S. pombe, UniProt P40381 1-328, looked up)
chain: T1 sequence (P40381 1-328)
A word on the Kd: it is the free concentration of one partner at which half of the binding sites on the other are occupied at equilibrium, for simple one-to-one binding. Consider B3, for which the Kd in “AUC [10]” was under 1 nM.
